In paper PMC4339026 (Biopolymers, 2014):

Tests used:
Assay type in all cases: biochemical
MMP-13 = MMP-13 (Homo sapiens, UniProt P45452); assay: Selectivity testing against zinc metalloproteases: MMP-13; conditions: read-out: IC50 MMP-13; n = 3 Mean ± SD
MMP-1 = biological target: T1, MMP-1 (Homo sapiens, UniProt P03956); assay: Selectivity testing against zinc metalloproteases: MMP-1; conditions: read-out: IC50 MMP-1; n = 3 Mean ± SD
T1 sequence (P03956 100-469): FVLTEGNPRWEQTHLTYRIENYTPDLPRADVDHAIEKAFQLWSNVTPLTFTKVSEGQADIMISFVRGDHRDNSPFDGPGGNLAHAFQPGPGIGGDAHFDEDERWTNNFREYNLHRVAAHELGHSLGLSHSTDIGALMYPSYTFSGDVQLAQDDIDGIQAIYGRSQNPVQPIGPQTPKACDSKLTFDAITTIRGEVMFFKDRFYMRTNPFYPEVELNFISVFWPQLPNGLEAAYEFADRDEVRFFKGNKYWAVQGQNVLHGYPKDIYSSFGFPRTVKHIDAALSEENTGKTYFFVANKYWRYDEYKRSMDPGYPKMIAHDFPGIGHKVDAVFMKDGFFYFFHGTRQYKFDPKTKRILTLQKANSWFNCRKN

meprin β [1] = biological target: T2, meprin β (Homo sapiens, UniProt Q16820); assay: Meprin β LOPAC pilot screen; conditions: 18 μM
T2 sequence (Q16820 62-614 limits assumed): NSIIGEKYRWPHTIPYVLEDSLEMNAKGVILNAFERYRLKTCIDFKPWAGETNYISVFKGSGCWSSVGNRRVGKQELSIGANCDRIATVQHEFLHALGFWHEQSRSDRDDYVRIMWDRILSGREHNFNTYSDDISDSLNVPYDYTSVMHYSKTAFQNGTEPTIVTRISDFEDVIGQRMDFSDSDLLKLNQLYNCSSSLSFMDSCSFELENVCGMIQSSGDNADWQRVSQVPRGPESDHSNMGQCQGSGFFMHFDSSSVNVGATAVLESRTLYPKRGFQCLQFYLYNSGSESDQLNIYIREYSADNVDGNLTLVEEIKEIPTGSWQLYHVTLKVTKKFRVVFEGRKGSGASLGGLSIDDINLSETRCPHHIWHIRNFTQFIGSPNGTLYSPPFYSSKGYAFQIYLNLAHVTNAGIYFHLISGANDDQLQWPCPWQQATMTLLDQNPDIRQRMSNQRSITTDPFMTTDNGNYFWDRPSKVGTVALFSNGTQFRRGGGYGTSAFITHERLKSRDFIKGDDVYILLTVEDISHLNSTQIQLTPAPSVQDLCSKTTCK

ADAM17 = ADAM17 (Homo sapiens, UniProt P78536); assay: Selectivity testing against zinc metalloproteases: ADAM17; conditions: read-out: IC50 ADAM17; n = 3 Mean ± SD
ADAM17, sequence (P78536 215-824, species assumed): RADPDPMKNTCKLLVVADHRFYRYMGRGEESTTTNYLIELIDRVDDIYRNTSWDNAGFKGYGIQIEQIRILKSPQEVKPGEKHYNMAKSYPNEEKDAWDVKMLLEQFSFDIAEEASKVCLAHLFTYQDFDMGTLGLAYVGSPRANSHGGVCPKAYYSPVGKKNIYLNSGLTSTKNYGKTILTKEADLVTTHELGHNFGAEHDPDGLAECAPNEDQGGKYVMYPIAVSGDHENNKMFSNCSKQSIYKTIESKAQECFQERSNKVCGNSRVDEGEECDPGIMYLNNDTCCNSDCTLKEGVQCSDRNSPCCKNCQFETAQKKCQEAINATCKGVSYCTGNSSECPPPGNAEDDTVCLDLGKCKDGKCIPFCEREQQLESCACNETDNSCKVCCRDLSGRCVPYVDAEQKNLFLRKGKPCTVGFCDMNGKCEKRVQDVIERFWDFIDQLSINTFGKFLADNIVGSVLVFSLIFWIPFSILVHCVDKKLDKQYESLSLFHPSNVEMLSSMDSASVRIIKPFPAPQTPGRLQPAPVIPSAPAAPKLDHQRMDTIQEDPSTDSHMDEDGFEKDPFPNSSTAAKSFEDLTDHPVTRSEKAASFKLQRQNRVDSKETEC

meprin α = biological target: T3, meprin α (Homo sapiens, UniProt Q16819); assay: Meprin α HTS FRET assay, dose response; conditions: read-out: IC50 Meprin α; selectivity testing; n = 3 Mean ± SD
T3 sequence (Q16819 66-653 limits assumed): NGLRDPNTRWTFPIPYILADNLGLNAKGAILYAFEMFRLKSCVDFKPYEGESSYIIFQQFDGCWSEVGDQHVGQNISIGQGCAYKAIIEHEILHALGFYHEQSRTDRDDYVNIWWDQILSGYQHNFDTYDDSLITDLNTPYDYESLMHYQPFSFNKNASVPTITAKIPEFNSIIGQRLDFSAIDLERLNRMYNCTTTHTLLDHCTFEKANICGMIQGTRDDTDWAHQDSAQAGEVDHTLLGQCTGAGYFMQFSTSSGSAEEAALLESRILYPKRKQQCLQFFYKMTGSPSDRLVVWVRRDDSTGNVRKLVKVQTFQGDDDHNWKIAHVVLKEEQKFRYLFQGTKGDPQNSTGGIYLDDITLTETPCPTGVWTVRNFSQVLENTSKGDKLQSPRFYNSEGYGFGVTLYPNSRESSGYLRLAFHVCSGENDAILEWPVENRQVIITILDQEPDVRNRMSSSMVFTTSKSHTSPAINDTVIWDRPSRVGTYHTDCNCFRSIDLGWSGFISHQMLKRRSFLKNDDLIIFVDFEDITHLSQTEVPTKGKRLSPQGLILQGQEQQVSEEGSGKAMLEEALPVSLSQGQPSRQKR
How it was run: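 Recombinant human Strep-tagged meprin α was expressed in baculovirus-infected BTI-TN-5B1-4 cells, trypsin-activated, then freed of trypsin. It was used as a 2x solution at 2.6 nM in 50 mM Hepes, 0.01% Brij-35, pH 7.5. Test compound was pre-incubated 30 min at RT, then 2x (MCA)-YVADAPK-(K-ε-DNP) at 20 μM was added for 1 h at RT. Read at ex 324/em 393 nm. 3-fold dilutions in quadruplicate; 4-parameter fit; 0.1% or 1.0% DMSO.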

ADAM10 = biological target: T4, ADAM10 (Homo sapiens, UniProt O14672); assay: Selectivity testing against zinc metalloproteases: ADAM10; conditions: read-out: IC50 ADAM10; n = 3 Mean ± SD
T4 sequence (O14672 214-748): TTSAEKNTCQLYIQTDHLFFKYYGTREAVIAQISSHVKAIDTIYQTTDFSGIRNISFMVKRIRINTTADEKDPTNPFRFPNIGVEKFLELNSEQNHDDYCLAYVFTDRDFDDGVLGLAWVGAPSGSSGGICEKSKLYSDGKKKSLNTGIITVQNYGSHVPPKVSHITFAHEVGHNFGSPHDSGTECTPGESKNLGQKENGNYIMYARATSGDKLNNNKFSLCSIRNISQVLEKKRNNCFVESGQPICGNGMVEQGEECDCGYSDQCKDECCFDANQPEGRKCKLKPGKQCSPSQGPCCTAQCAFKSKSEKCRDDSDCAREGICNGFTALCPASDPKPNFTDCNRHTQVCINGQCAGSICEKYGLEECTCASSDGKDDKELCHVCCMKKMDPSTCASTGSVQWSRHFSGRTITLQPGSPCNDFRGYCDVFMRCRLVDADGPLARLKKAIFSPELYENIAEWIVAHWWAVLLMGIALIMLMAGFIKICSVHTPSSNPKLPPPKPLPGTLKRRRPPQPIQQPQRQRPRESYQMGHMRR

MMP-9 = MMP-9 (Homo sapiens, UniProt P14780); assay: Selectivity testing against zinc metalloproteases: MMP-9; conditions: read-out: IC50 MMP-9; n = 3 Mean ± SD
MMP-9, sequence (P14780 94-707, species assumed): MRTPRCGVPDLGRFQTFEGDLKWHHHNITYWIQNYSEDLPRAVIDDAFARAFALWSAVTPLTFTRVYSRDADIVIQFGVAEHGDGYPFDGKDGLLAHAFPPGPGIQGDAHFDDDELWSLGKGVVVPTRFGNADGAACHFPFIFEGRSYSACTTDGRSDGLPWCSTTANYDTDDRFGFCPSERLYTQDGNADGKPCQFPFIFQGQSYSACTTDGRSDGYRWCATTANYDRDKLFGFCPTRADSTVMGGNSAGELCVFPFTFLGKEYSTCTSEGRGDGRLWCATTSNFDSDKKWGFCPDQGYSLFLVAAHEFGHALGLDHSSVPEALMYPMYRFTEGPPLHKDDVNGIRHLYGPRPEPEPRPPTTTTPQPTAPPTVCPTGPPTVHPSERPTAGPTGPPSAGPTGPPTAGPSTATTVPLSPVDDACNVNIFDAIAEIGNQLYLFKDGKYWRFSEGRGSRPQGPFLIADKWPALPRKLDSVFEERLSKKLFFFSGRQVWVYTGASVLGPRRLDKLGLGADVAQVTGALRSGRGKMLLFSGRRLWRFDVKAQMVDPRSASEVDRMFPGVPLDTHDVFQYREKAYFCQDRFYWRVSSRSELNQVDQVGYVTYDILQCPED

MMP-2 = biological target: T5, MMP-2 (Homo sapiens, UniProt P08253); assay: Selectivity testing against zinc metalloproteases: MMP-2; conditions: read-out: IC50 MMP-2; n = 3 Mean ± SD
T5 sequence (P08253 110-660): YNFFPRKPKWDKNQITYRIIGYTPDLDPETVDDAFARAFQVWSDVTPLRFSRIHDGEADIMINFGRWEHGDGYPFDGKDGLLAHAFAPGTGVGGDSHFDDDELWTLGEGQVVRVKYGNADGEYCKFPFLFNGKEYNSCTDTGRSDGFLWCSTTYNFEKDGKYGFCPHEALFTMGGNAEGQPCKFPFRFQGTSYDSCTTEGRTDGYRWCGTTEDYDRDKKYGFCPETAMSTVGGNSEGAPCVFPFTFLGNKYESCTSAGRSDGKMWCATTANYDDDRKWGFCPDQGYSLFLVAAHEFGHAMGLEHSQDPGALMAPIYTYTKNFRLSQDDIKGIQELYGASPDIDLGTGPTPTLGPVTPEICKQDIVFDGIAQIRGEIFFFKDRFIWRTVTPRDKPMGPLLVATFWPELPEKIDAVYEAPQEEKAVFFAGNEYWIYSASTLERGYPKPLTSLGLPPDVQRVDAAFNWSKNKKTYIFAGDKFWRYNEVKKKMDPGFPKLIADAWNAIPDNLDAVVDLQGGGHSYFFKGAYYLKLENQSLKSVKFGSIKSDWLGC

meprin β [2] = biological target: T2, meprin β; assay: Meprin β HTS FRET assay, dose response; conditions: dose response experiment, data not shown
How it was run: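 Trypsin-activated meprin β (trypsin removed on immobilized ovomucoid) in 50 mM Hepes, 0.01% Brij-35, pH 7.5, added as 2x (0.15 nM) solution. Pin-transferred inhibitor was preincubated 30 min at RT. 2x (20 μM) (MCA)-EDEDED-(K-ε-DNP) was then added, run 1 h at RT, and read at ex 324/em 393 nm. A 3-fold dilution series was run in quadruplicate, and % inhibition was fitted with a 4-parameter equation. DMSO final was 0.1% or 1.0%.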

N.N.[Cl][Pt][Cl] [Cisplatin, cisplatin]
IC50 (MMP-13): > 100 µM | IC50 (MMP-1): 5.1 ± 0.5 µM | % inhibition meprin β in pilot screen (meprin β [1]): negative inhibition values | meprin β LOPAC pilot screen outcome (meprin β [1]; hit cutoff 25% inhibition): selective hits | IC50 (ADAM17): 5.1 ± 0.4 µM | IC50 (meprin α): > 100 µM | IC50 (ADAM10): 4.2 ± 0.2 µM | IC50 (MMP-9): 13.9 ± 2.1 µM | IC50 (MMP-2): 5.1 ± 0.6 µM | meprin β dose response behaviour (meprin β [2]): dose dependent negative inhibition
